# High-throughput results: PubChem BioAssay, SRMLSC
# The entries come from a sample that favours hits as a whole.
# bCat KO growth: primary screen for growth suppressors in beta-catenin knockout HCT116 cells (colon tumor, human); 1.5% of 140,000 active; viability, % at 10 µM; HCT116 beta-catenin knockout viability, CellTiter-Glo, 60 h; active compounds read low;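 active = viability at or under a set limit, the compound median less 4 SD, cut at about 6% in these data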;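 also: 0% = Hyamine 1622 control at 20 µM and 100% = untreated cell control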
# Lung fibro prol: antiproliferative effect on LL 47 fibroblasts – human, LL 47 cells, CellTiter-Glo luminescence, primary screen; viability, % at 10 µM; 1.1% of 85,000 active; LL 47 human lung fibroblast viability, ATP luminescence; active compounds read low; AID 719, 2007;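 active = viability at or below 50% in the single dose screen; inactive = viability above 50%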;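 also: compound exposure lasted 72 h before the ATP readout; 100% = median luminescence of untreated cell-only wells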
#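 Material: Human LL 47 lung fibroblast cells | Input: 1,150 cells/well | Buffer or medium: IMEM plus 15% FBS | Compound dosing: 0.1% DMSO in all compound wells | Times: Overnight cell rest, 72 h compound treatment at 37 °C | Signal: CellTiter-Glo luminescence measuring cellular ATP | Measure: % viability versus median cells-only luminescence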
# H69AR growth 86K: proliferation blockers of H69AR lung cancer cells, primary screen, cell-based, human, 86K library; viability, % at 10 µM; AID 598, 2007; H69AR lung tumor viability, ATP luminescence, 72 h; active compounds read low; 6% of 85,000 active;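 active = viability at or below 40%; inactive = viability above 40%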;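 also: multidrug resistant small cell line overexpressing MRP-1 efflux transporter; 100% = mean luminescence of untreated control wells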
# HUVEC prolif 384: inhibitors of HUVEC proliferation, primary screen, cell-based, 384-well. AID 648, 2007. 1.1% of 86,000 active. viability, % at 10 µM (by protocol). CellTiter-Glo luminescence, 72 h; active compounds read low;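 active = viability at or below 30%; inactive = viability above 30%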;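 also: 100% = median luminescence of DMSO-only cell control wells on each plate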
# HCT116 PTEN-null: growth suppression of PTEN-null HCT116, primary screen, cell-based, CellTiter-Glo; 1.2% of 140,000 active; HCT116 PTEN-null viability, 60 h; active compounds read low; viability, % at 10 µM;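 active = viability at or below a set limit, 4 SD under the median of all tested compounds, cut at about 3.7% in these data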;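 also: PTEN knockout HCT116 line with beta catenin targeted HCT116 as companion control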
# An asterisk follows results filed as active; x = not tested or not shown.
SMILES,bCat KO growth,Lung fibro prol,H69AR growth 86K,HUVEC prolif 384,HCT116 PTEN-null
CN(C)c1ccc(/C=N/N2C(=N)N(c3ccccc3)C(=S)C2=Nc2ccccc2)cc1,x,93,16*,68,x
COc1ccccc1C(=O)NNC1=C(C(=O)C(F)(F)F)CCC1,6,x,x,x,6
CCN1CCCC1CNC(=O)c1nn(-c2ccc(C)cc2)c(=O)c2c1c1ccccc1n2C (stereo not drawn),x,46*,48,25*,x
CCOC(=O)c1oc2ccccc2c1NC(=O)c1cccc(OC)c1,90,97,78,100,78
CCCCn1c(=N)n(CC(O)COc2ccc(C)cc2)c2ccccc21 (stereo not drawn),2.0*,72,7.4*,83,1.7*
O=C(CN1CCC(NC(=O)c2ccccc2F)CC1)NCc1ccc(F)cc1,91,102,3.2*,89,87
CCOC(=O)N1CCN(c2ncnc3c2oc2nc(C(C)C)c4c(c23)CCC4)CC1,90,98,48,24*,83
CC(=O)Nc1ccc(S(=O)(=O)N2CCOCC2)cc1,90,113,95,103,94
Cc1ccc(C(=O)N/C(=C\c2ccc(-c3cc(Cl)ccc3Cl)o2)C(=O)NCc2cccnc2)cc1,33,x,x,x,26
[O-][n+]1onc2c1CCc1nnc(-c3ccccc3)cc1-2,73,90,35*,105,70
CNC(=S)N/N=C(\C)c1ccc(N2CCOCC2)cc1,4.8*,x,x,x,1.3*
O=c1[nH]c(=O)n(Cc2ccco2)c2c1C(C(F)(F)F)(C(F)(F)F)N=C(C1CCCCC1)N2,88,93,86,83,90
COc1ccc(N2CCN(C(=O)c3ccc(CS(=O)(=O)c4ccc(OC)cc4)o3)CC2)cc1,83,95,81,100,89
CC(=O)c1ccccc1OCC(O)CN1CCN(C(c2ccccc2)c2ccccc2)CC1 (stereo not drawn),38,77,9.8*,69,37
CCOc1cc(-c2noc(N)c2C(=O)OC)cc(OCC)c1OCC,75,94,23*,100,73
Cc1cc2ncn(C(=O)c3ccc4c(c3)OCO4)c2cc1C,86,97,96,82,75
Cc1cc(C(=O)NCCCn2ccnc2)sc1-c1ccccc1,38,95,102,61,58
CCCOc1ccc(OCCN2CCCC(C)C2)cc1 (stereo not drawn),98,x,x,x,91
Cc1c(C(=O)Nc2ccc(F)cc2)oc2ccc(S(=O)(=O)N3CC(C)CC(C)C3)cc12 (stereo not drawn),2.1*,61,12*,51,9
O=C(CN1C(=O)c2ccccc2C1=O)OCN1C(=O)c2ccccc2C1=O,x,105,100,111,x
Cc1ccc(-c2nnc(SCC(=O)Nc3ccc(S(=O)(=O)N4CCCCCC4)cc3)o2)cc1,89,81,8.8*,37,85
Cc1ccc(-c2noc(CCC(=O)NCCCN3CCN(c4cccc(Cl)c4)CC3)n2)cc1,7,57,37*,23*,5
CCOCCCNC(=O)C1CCN(c2cc(C)nc3c(-c4ccc(OC)c(OC)c4)c(C)nn23)CC1,72,106,33*,106,63
CCOc1ccc(S(=O)(=O)NC(C)(C)C)cc1-c1nc2c(C(C)(C)C)nn(C)c2c(=O)[nH]1,20,88,68,59,15
COCCNC(=O)c1cc2c(-c3ccc(Cl)cc3)nn(C)c2s1,61,74,67,68,62
SMILES,bCat KO growth,Lung fibro prol,H69AR growth 86K,HUVEC prolif 384,HCT116 PTEN-null
C=CCOC(=O)C1=C(C)OC(N)=C(C#N)C1c1c(C)nn(-c2ccccc2)c1Cl (stereo not drawn),113,91,29*,85,98
Cc1nn(-c2ccccc2)c(Cl)c1/C=N/Nc1nc2ccccc2[nH]1,32,x,x,x,29
O=C(OCn1ncc(Cl)c(Cl)c1=O)c1ccc(F)cc1,0.8*,x,x,x,0.5*
O=c1ccc(Cc2ccccn2)n[nH]1,104,95,90,93,108
Cc1nc(SCc2nc3ccccc3[nH]2)c2oc3ccccc3c2n1,58,90,65,87,47
Cc1ccccc1Nc1nc(-c2sc(NC(=O)c3ccc([N+](=O)[O-])cc3)nc2C)cs1,97,x,x,x,93
CN1CCc2c(C#N)c(N3CCCCC3)nc(NCc3ccccc3)c2C1,1.0*,67,3.4*,11*,1.4*
O=C(CCn1c(=O)oc2ccccc21)N1CCN(c2ccccc2Cl)CC1,30,66,18*,62,30
Oc1ccccc1C1Nc2cccc3cccc(c23)N1,88,88,34*,78,102
Oc1cccc(-c2nc3c4c(ncn3n2)-c2ccccc2CC42CCCC2)c1,10,x,x,x,2.4*
CCOc1ccc(-c2c(C(=O)N/N=C/c3ccc(OC)cc3)nnn2-c2nonc2N)cc1,88,x,x,x,85
